Experimental data: ChEMBL document CHEMBL1132688, “Synthesis of a series of 4-benzyloxyaniline analogues as neuronal N-type calcium channel blockers with improved anticonvulsant and analgesic properties” (J Med Chem, 1999)
≈ marks a conversion by molar mass, not a printed value.

Experiments:
[1] = biological target: Voltage-dependent N-type calcium channel subunit alpha-1B (Homo sapiens, UniProt Q00975); test: Inhibition of N-type calcium channels in IMR32 human neuroblastoma cells; assay type: functional
Outline: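 Differentiated IMR32 cells (dibutyryl cAMP 1 mM + BrdU 2.5 μM, 7–13 days), Indo-1 AM loaded; 10 min compound preincubation at 30 °C with 5 μM nitrendipine; high-K+ depolarization, fluorescence ratio 400/490 nm (ex 350 nm). Percent inhibition of K+-evoked Ca2+ rise; IC50 from five-point curves, four-parameter logistic fit.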

[2] = solubility at pH 7.4; assay type: physicochemical; conditions: buffer
Outline: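 DMSO solution diluted 20-fold into PBS with 25 mM potassium phosphate pH 7.4 (final 5% DMSO) to precipitate; stirred 1 h at 22 °C, centrifuged 20000g 5 min; supernatant quantified by HPLC against DMSO standard.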

[3] = system: Mus musculus; test: Anticonvulsant activity at 30 mg/kg tested against audiogenic seizure model using DBA/2 mice; assay type: functional
Outline: (§1)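 Male DBA/2 mice, 3–4 weeks old (6.5–12 g, 20–23 days), n = 5 per dose, given iv into retro-orbital sinus; tested 15 or 45 min post-dose with sound stimulus until tonic extension or max 60 s. Value is percentage of mice without tonic seizure.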

[4] = organism: Mus musculus; test: Anticonvulsant activity against audiogenic seizure model using DBA/2 mice; assay type: functional
Outline: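 Male DBA/2 mice, 3–4 weeks old (6.5–12 g, 20–23 days); iv dosing into retro-orbital sinus, tested 15 or 45 min later. Sound stimulus in enclosed chamber until tonic extension or max 60 s. Tonic seizure occurrence used for ED50 by probit analysis; each mouse used once per time/dose point.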

[5] = solubility at pH 4; assay type: physicochemical; conditions: buffer
[6] = system: Mus musculus; test: Anticonvulsant activity at 10 mg/kg tested against audiogenic seizure model using DBA/2 mice; assay type: functional; outline: as §1

Sequence of Voltage-dependent N-type calcium channel subunit alpha-1B (Q00975 whole entry): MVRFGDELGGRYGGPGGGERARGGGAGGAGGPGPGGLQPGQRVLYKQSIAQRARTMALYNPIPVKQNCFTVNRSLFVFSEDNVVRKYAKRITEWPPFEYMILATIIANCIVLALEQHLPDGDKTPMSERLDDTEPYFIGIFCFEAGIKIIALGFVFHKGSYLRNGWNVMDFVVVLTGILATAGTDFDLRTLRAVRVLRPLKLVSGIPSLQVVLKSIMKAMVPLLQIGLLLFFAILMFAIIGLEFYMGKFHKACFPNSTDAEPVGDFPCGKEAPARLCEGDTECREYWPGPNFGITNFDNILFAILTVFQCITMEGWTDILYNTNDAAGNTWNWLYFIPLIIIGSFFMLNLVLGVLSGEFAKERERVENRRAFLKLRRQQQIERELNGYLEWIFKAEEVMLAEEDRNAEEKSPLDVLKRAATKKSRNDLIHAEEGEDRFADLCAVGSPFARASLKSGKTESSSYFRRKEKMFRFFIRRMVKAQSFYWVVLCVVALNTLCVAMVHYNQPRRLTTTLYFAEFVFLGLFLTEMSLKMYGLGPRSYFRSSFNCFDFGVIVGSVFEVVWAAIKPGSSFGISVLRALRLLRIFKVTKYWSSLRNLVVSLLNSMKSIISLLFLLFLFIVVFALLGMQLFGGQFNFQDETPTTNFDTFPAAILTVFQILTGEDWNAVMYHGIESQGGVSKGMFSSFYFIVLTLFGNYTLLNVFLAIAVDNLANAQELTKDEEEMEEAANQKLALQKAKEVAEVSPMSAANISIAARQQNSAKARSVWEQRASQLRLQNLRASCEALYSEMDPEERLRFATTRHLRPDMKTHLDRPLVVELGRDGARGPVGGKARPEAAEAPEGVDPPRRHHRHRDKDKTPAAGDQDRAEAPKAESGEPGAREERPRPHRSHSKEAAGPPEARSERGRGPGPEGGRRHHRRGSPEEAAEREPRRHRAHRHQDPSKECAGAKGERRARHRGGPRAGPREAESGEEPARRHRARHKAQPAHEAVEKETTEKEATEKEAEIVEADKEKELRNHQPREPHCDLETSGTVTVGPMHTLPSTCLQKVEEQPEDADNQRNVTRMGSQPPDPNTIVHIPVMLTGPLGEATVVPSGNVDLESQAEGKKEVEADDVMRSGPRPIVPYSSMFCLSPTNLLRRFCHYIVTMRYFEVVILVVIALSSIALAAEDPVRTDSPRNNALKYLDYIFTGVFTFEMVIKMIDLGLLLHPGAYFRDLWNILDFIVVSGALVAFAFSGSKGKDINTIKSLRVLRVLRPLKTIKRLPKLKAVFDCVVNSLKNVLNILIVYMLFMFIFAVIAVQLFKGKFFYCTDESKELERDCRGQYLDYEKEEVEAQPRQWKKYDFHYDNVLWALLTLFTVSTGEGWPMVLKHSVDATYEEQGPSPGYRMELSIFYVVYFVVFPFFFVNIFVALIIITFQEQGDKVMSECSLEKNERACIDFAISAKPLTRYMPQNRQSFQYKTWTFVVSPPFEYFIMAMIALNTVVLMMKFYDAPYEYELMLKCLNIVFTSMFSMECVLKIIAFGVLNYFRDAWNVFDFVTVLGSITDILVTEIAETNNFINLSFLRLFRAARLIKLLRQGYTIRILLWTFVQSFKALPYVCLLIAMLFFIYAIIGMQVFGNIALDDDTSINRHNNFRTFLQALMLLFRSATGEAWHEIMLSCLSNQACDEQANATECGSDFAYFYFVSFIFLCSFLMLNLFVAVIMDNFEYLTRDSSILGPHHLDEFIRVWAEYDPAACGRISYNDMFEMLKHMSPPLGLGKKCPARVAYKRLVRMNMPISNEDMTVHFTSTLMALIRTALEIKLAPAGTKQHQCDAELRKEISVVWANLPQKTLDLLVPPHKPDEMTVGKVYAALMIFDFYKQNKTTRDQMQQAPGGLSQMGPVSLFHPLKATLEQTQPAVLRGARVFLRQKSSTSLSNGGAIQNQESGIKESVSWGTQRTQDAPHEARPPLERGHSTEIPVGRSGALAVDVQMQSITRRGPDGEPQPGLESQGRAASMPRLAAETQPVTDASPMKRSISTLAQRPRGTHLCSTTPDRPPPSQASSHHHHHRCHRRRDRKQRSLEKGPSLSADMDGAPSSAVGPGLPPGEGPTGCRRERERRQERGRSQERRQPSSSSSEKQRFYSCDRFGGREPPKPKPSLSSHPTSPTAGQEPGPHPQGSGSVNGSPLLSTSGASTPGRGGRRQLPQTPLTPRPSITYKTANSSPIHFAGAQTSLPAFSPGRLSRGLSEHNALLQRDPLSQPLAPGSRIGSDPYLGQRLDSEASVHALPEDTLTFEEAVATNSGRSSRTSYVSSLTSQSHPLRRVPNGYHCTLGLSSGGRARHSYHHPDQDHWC

Row | IC50 [1] [µM] | SMILES | Anticonulsant activity [3] [%] | other results
1 | 1 | CC(C)=CCN(C[C@H](C)NC(=O)[C@H](CC(C)C)NC(=O)N1CCCCCC1)c1ccc(OCc2ccccc2)cc1 |  | 
2 | 4.6 | CC(C)C[C@H](NC(=O)N1CCCCCC1)C(=O)N1CCC(N(CCC(C)O)c2ccc(OCc3ccccc3)cc2)CC1 (stereo partly drawn) |  | solubility [2]: 4 µM (≈ 2.37 µg/mL)
3 |  | CC(C)=CCN(c1ccc(OCc2ccccc2)cc1)C1CCN(C(=O)[C@H](CC(C)C)NC(=O)N2CCCCCC2)CC1 | 0 | 
4 |  | CC(C)C[C@H](NC(=O)N1CCCCCC1)C(=O)N1CCC(Nc2ccc(OCc3ccccc3)cc2)CC1 | 60 | 
5 |  | CC(C)=CCN(c1ccc(OCc2ccccc2)cc1)C1CCN(C(=O)[C@H](CC(C)C)NCCC(C)C)CC1 |  | Anticonulsant activity [6]: 20%
6 |  | CCN(c1ccc(OCc2ccccc2)cc1)C1CCN(C(=O)[C@H](CC(C)C)NC(=O)N2CCCCCC2)CC1 | 0 | 
7 | 1.5 | CC(C)=CCN(c1ccc(OCc2ccccc2)cc1)C1CCCN(C(=O)[C@H](CC(C)C)NC(=O)N2CCCCCC2)C1 (stereo partly drawn) |  | 

Row | SMILES | IC50 [1] [µM] | Anticonulsant activity [3] [%] | other results
8 | CC(C)=CCN(c1ccc(OCc2ccccc2)cc1)C1CCN(C(=O)[C@@H](N)CC(C)C)CC1 | 0.67 |  | ED50 [4]: 6 mg/kg; solubility [2]: 87 µM (≈ 40.3 µg/mL); solubility [5]: 100000 µM (≈ 46400 µg/mL)
9 | CC(C)=CCN(c1ccc(OCc2ccccc2)cc1)C1CCNCC1 | 4.7 |  | 
